Assay results reported in PMC6099358 (Diabetes, Obesity & Metabolism, 2018).

Experiments:
[1] = test system: Japanese participants with T1DM; experiment: 24-hour urinary glucose excretion; format: in vivo, human; conditions: for placebo-corrected adjusted mean (95% CI) change from baseline in 24-hour UGE: Day 7
In short: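 Japanese adults with T1DM on multiple daily insulin injections, after a 2-week placebo run-in, were randomized 1:1:1:1 to oral test compound 2.5, 10 or 25 mg or placebo once each morning for 4 weeks. All urine was collected over 24 h at baseline and Days 1, 7 and 28. Day-7 change was analysed by ANCOVA (baseline covariate) with LOCF.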

[2] = Pharmacokinetics of empagliflozin in plasma; format: in vivo, human
In short: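 Blood and urine were sampled on Days 1 and 28 of 4-week once-daily oral dosing (2.5, 10, 25 mg). Concentrations were measured by validated LC-MS/MS. Steady state was judged from troughs on Days 2, 7, 14, 21, 27, 28 and 29. Cmax, AUC and t1/2,ss were derived non-compartmentally. Timepoint statistics required ≥2/3 of values within the validated range.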

[3] = test system: Japanese participants with T1DM; experiment: HbA1c and fasting plasma glucose; format: in vivo, human; conditions: Day 28
In short: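 During 4 weeks of once-daily oral test compound or placebo, blood was drawn for HbA1c on Days 1 and 28. FPG was sampled on Days −1, 1, 2, 7, 8, 14, 21, 28 and 29. Samples were assayed at a central laboratory. Changes from baseline were analysed by ANCOVA (treatment fixed, baseline covariate).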

[4] = test system: Japanese participants with T1DM; experiment: Weekly recorded insulin dose; format: in vivo, human; conditions: for recorded insulin dose adjusted mean difference vs placebo (95% CI): Week 4; for % of adjusted mean change from baseline in recorded insulin dose (reduction from baseline): within Week 4
In short: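 Participants recorded basal and bolus insulin doses in a diary. Weekly totals were compiled during 4 weeks of once-daily oral test compound or placebo. At randomization, HbA1c 7.5–<8% prompted a 10% cut in daily insulin; otherwise dosing was at investigator discretion. Changes were analysed by ANCOVA with baseline covariate.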

Body weight = format: in vivo, human; conditions: Day 28
In short: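 T1DM participants on multiple daily insulin injections took oral test compound or placebo once daily for 4 weeks. Body weight was measured on Day 28. Change from baseline was analysed by ANCOVA, with treatment as a fixed effect and baseline as a linear covariate.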

[5] = test system: Japanese participants with T1DM; experiment: Continuous glucose monitoring; format: in vivo, human; conditions: within Week 4, CGM
In short: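 A blinded professional CGM device was worn from Day −6 to Day 28 during once-daily oral test compound or placebo. Glucose exposure was taken as mean daily glucose AUC. Variability was taken as glucose interquartile range, plus % time at ≤70, >70 to ≤180 and >180 mg/dL. Week-4 changes from baseline are adjusted means.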

[6] = test system: Japanese participants with T1DM; experiment: Ketogenesis markers; format: in vivo, human; conditions: after 4 weeks of treatment
In short: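 Serum β-hydroxybutyrate was sampled on Days −1, 1, 7 and 8 and measured by a contract laboratory. The change from baseline in AUC0–24h was calculated on Day 7. Day-28 levels were measured among the laboratory safety parameters and summarised descriptively.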

[7] = test system: Japanese participants with T1DM; experiment: Adverse events and hypoglycaemic episodes during 4-week double-blind treatment; format: in vivo, human; conditions: 4 weeks
In short: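 In a double-blind, 4-week study, participants took test compound 2.5, 10 or 25 mg or placebo orally once daily. Adverse events were coded in MedDRA 19.1. Hypoglycaemic events were based on scheduled blood glucose tests and/or CGM. Special-interest events included genital and urinary infections and volume depletion. Severe hypoglycaemia and DKA were adjudicated externally. Results were summarised descriptively in all treated participants.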

[8] = test system: Japanese participants with T1DM; experiment: Laboratory safety parameters; format: in vivo, human; conditions: empagliflozin groups, Day 28
In short: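 Blood and urine were collected on Days 1, 7 and 28 of once-daily oral dosing with test compound or placebo. They were measured centrally and summarised descriptively in the treated set.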

[9] = test system: participants with T2DM with established cardiovascular disease; conditions: cited from earlier work
[10] = test system: Japanese participants with T2DM; conditions: 10 mg, Day 28, Japanese T2DM; cited from earlier work
participants with T1DM = conditions: vs placebo 4 [0.6%]; cited from earlier work

OC[C@H]1O[C@@H](c2ccc(Cl)c(Cc3ccc(O[C@H]4CCOC4)cc3)c2)[C@H](O)[C@@H](O)[C@@H]1O [empagliflozin]
placebo-corrected adjusted mean (95% CI) change from baseline in 24-hour UGE ([1]; 2.5 mg once daily): 65.10 [43.29, 86.90] g/24 h | adjusted effect on UGE ([1]; 2.5 mg, Day 28, Japanese T1DM): 91.0 g/24 h | placebo-corrected adjusted mean (95% CI) change from baseline in 24-hour UGE ([1]; 10 mg once daily): 81.19 [58.80, 103.58] g/24 h | placebo-corrected adjusted mean (95% CI) change from baseline in 24-hour UGE ([1]; 25 mg once daily): 98.11 [75.91, 120.31] g/24 h | exposure (AUC and Cmax) versus dose ([2]; after a single dose and at steady state): increased proportionally with dose | Tmax ([2]; human, plasma, po): ~1.5 h | time to steady state ([2]; once daily oral dosing, trough concentrations): ≤ 7 days | time to peak plasma level after dosing ([2]; single and multiple oral doses, 2.5-25 mg): 1.5 h | FPG adjusted mean difference vs placebo (95% CI) ([3]; 2.5 mg): -14.27 mg/dL | HbA1c adjusted mean difference vs placebo (95% CI) ([3]; 2.5 mg): −0.20% | FPG adjusted mean difference vs placebo (95% CI) ([3]; 10 mg): -43.63 mg/dL | HbA1c adjusted mean difference vs placebo (95% CI) ([3]; 10 mg): −0.35% | FPG adjusted mean difference vs placebo (95% CI) ([3]; 25 mg): -59.57 mg/dL | HbA1c adjusted mean difference vs placebo (95% CI) ([3]; 25 mg): −0.20% | recorded insulin dose adjusted mean difference vs placebo (95% CI) ([4]; 2.5 mg): −0.08 U/kg | % of adjusted mean change from baseline in recorded insulin dose (reduction from baseline) ([4]; 2.5 mg): −20.5% | recorded insulin dose adjusted mean difference vs placebo (95% CI) ([4]; 10 mg): −0.10 U/kg | % of adjusted mean change from baseline in recorded insulin dose (reduction from baseline) ([4]; 10 mg): −23.3% | recorded insulin dose adjusted mean difference vs placebo (95% CI) ([4]; 25 mg): −0.09 U/kg | % of adjusted mean change from baseline in recorded insulin dose (reduction from baseline) ([4]; 25 mg): −24.2% | body weight adjusted mean difference vs placebo (95% CI) (Body weight; 2.5 mg): -1.37 kg | body weight adjusted mean difference vs placebo (95% CI) (Body weight; 10 mg): -1.47 kg | body weight adjusted mean difference vs placebo (95% CI) (Body weight; 25 mg): -1.70 kg | IQR of glucose adjusted mean difference vs placebo (95% CI) ([5]; 2.5 mg): -23.08 mg/dL | MDAUC of glucose adjusted mean difference vs placebo (95% CI) ([5]; 2.5 mg): -558 mg·h/dL | IQR of glucose adjusted mean difference vs placebo (95% CI) ([5]; 10 mg): -13.08 mg/dL | MDAUC of glucose adjusted mean difference vs placebo (95% CI) ([5]; 10 mg): -338 mg·h/dL | IQR of glucose adjusted mean difference vs placebo (95% CI) ([5]; 25 mg): -22.09 mg/dL | MDAUC of glucose adjusted mean difference vs placebo (95% CI) ([5]; 25 mg): -514 mg·h/dL | highest individual serum BHB level [6]: approximately 0.8 mmol/L | mean serum BHB levels ([6]; all doses): < 0.5 mmol/L | Asymptomatic hypoglycaemia with PG ≤70 mg/dL, rate ([7]; 2.5 mg): 5.1 episodes per 30 days per participant | Asymptomatic hypoglycaemia with PG ≤70 mg/dL, total number of episodes ([7]; 2.5 mg): 62 episodes | Death ([7]; 2.5 mg): 0 (0) % (n) of participants | Decreased renal function ([7]; 2.5 mg): 0 (0) % (n) of participants | Events consistent with UTI ([7]; 2.5 mg): 0 (0) % (n) of participants | Events consistent with genital infection ([7]; 2.5 mg): 7.7 (1) % (n) of participants | Events consistent with volume depletion ([7]; 2.5 mg): 0 (0) % (n) of participants | Hepatic injury ([7]; 2.5 mg): 0 (0) % (n) of participants | Hypoglycaemia (AE) ([7]; 2.5 mg): 92.3 (12) % (n) of participants | Hypoglycaemia requiring assistance, rate ([7]; 2.5 mg): 0 (0) episodes per 30 days per participant | Hypoglycaemia requiring assistance, total number of episodes ([7]; 2.5 mg): 0 (0) episodes | Ketoacidosis ([7]; 2.5 mg): 0 (0) % (n) of participants | Symptomatic hypoglycaemia with PG <54 mg/dL, rate ([7]; 2.5 mg): 1.5 episodes per 30 days per participant | Symptomatic hypoglycaemia with PG <54 mg/dL, total number of episodes ([7]; 2.5 mg): 18 episodes | Symptomatic hypoglycaemia with PG ≥54 and ≤70 mg/dL, rate ([7]; 2.5 mg): 1.8 episodes per 30 days per participant | Symptomatic hypoglycaemia with PG ≥54 and ≤70 mg/dL, total number of episodes ([7]; 2.5 mg): 22 episodes | participants with genital infection (vulvovaginal candidiasis of mild intensity) ([7]; 2.5 mg): 1 participants | ≥1 AE ([7]; 2.5 mg): 92.3 (12) % (n) of participants | ≥1 AE leading to discontinuation ([7]; 2.5 mg): 0 (0) % (n) of participants | ≥1 Drug-related AE ([7]; 2.5 mg): 84.6 (11) % (n) of participants | ≥1 Serious AE ([7]; 2.5 mg): 0 (0) % (n) of participants | ≥1 Severe AE ([7]; 2.5 mg): 0 (0) % (n) of participants | Asymptomatic hypoglycaemia with PG ≤70 mg/dL, rate ([7]; 10 mg): 6.7 episodes per 30 days per participant | Asymptomatic hypoglycaemia with PG ≤70 mg/dL, total number of episodes ([7]; 10 mg): 78 episodes | Death ([7]; 10 mg): 0 (0) % (n) of participants | Decreased renal function ([7]; 10 mg): 0 (0) % (n) of participants | Events consistent with UTI ([7]; 10 mg): 0 (0) % (n) of participants | Events consistent with genital infection ([7]; 10 mg): 0 (0) % (n) of participants | Events consistent with volume depletion ([7]; 10 mg): 0 (0) % (n) of participants | Hepatic injury ([7]; 10 mg): 0 (0) % (n) of participants | Hypoglycaemia (AE) ([7]; 10 mg): 100 (12) % (n) of participants | Hypoglycaemia requiring assistance, rate ([7]; 10 mg): 0 (0) episodes per 30 days per participant | Hypoglycaemia requiring assistance, total number of episodes ([7]; 10 mg): 0 (0) episodes | Ketoacidosis ([7]; 10 mg): 0 (0) % (n) of participants | Symptomatic hypoglycaemia with PG <54 mg/dL, rate ([7]; 10 mg): 2.7 episodes per 30 days per participant | Symptomatic hypoglycaemia with PG <54 mg/dL, total number of episodes ([7]; 10 mg): 31 episodes | Symptomatic hypoglycaemia with PG ≥54 and ≤70 mg/dL, rate ([7]; 10 mg): 3.9 episodes per 30 days per participant | Symptomatic hypoglycaemia with PG ≥54 and ≤70 mg/dL, total number of episodes ([7]; 10 mg): 45 episodes | ≥1 AE ([7]; 10 mg): 100 (12) % (n) of participants | ≥1 AE leading to discontinuation ([7]; 10 mg): 0 (0) % (n) of participants | ≥1 Drug-related AE ([7]; 10 mg): 100 (12) % (n) of participants | ≥1 Serious AE ([7]; 10 mg): 0 (0) % (n) of participants | ≥1 Severe AE ([7]; 10 mg): 0 (0) % (n) of participants | Asymptomatic hypoglycaemia with PG ≤70 mg/dL, total number of episodes ([7]; 25 mg): 140 episodes | Death ([7]; 25 mg): 0 (0) % (n) of participants | Decreased renal function ([7]; 25 mg): 0 (0) % (n) of participants | Events consistent with UTI ([7]; 25 mg): 0 (0) % (n) of participants | Events consistent with genital infection ([7]; 25 mg): 8.3 (1) % (n) of participants | Events consistent with volume depletion ([7]; 25 mg): 0 (0) % (n) of participants | Hepatic injury ([7]; 25 mg): 0 (0) % (n) of participants | Hypoglycaemia (AE) ([7]; 25 mg): 100 (12) % (n) of participants | Hypoglycaemia requiring assistance, rate ([7]; 25 mg): 0 (0) episodes per 30 days per participant | Hypoglycaemia requiring assistance, total number of episodes ([7]; 25 mg): 0 (0) episodes | Ketoacidosis ([7]; 25 mg): 0 (0) % (n) of participants | Symptomatic hypoglycaemia with PG <54 mg/dL, rate ([7]; 25 mg): 1.8 episodes per 30 days per participant | Symptomatic hypoglycaemia with PG <54 mg/dL, total number of episodes ([7]; 25 mg): 21 episodes | Symptomatic hypoglycaemia with PG ≥54 and ≤70 mg/dL, rate ([7]; 25 mg): 1.0 episodes per 30 days per participant | Symptomatic hypoglycaemia with PG ≥54 and ≤70 mg/dL, total number of episodes ([7]; 25 mg): 12 episodes | participants with genital infection (vulvovaginal candidiasis of mild intensity) ([7]; 25 mg): 1 participants | ≥1 AE ([7]; 25 mg): 100 (12) % (n) of participants | ≥1 AE leading to discontinuation ([7]; 25 mg): 0 (0) % (n) of participants | ≥1 Drug-related AE ([7]; 25 mg): 91.7 (11) % (n) of participants | ≥1 Serious AE ([7]; 25 mg): 0 (0) % (n) of participants | ≥1 Severe AE ([7]; 25 mg): 0 (0) % (n) of participants | DKA events (investigator-reported or adjudicated) ([7]; all doses): No events meeting the criteria for DKA were reported | tolerability ([7]; all three doses (2.5, 10, 25 mg)): generally well tolerated | changes from baseline in laboratory safety parameters (overall) [8]: no significant changes from baseline | reduction of incident or worsening nephropathy [9]: 39% | reduction of risk of cardiovascular death [9]: 38% | adjusted effect on UGE [10]: 80.9 g/24 h

CCOc1ccc(Cc2cc([C@@H]3O[C@H](SC)[C@@H](O)[C@H](O)[C@H]3O)ccc2Cl)cc1 [sotagliflozin]
DKA (participants with T1DM): 21 [3.0%] participants [%]
